≈ marks a conversion by molar mass, not a printed value.
Experiments:
Francisella tularensis = assay: Antimicrobial activity against Francisella tularensis Utah 112 measured after overnight incubation by microdilution method; type: functional
Staphylococcus aureus [1] = assay: Antimicrobial activity against methicillin-resistant Staphylococcus aureus ATCC 43300 measured after overnight incubation by microdilution method; type: functional
Escherichia coli [2] = assay: Antimicrobial activity against wild-type Escherichia coli BW25113 measured after overnight incubation by microdilution method; type: functional
[3] = Inhibition of N-terminus His-tagged Francisella tularensis subsp. Tularensis Schu4 Fab1 expressed in Escherichia coli […] (DE3) cells assessed as conversion of crotonyl-CoA and NADH to butyryl-CoA and NAD+ preincubated for 30 mins by fluorescence analysis; set-up: species or system Francisella tularensis subsp. tularensis SCHU S4
Outline: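 Experimental Ki came from varying crotonyl-CoA against inhibitor concentration at saturating NADH (200 µM). Calculated Ki used Cheng-Prusoff, IC50 = Ki(1+[S]/Km), with [S]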

Escherichia coli [4] = assay: Antimicrobial activity against TolC-deficient Escherichia coli measured after overnight incubation by microdilution method; type: functional
Staphylococcus aureus [5] = assay: Antimicrobial activity against Staphylococcus aureus ATCC 29213 measured after overnight incubation by microdilution method; type: functional

Cc1cc2ncn(Cc3ccc(Cl)c(Cl)c3)c2cc1C
MIC (Francisella tularensis): 7.8 µg/mL (≈ 25.6 µM)
MIC (Staphylococcus aureus [1]): 50 µg/mL (≈ 164 µM)
MIC (Escherichia coli [2]): > 200 µg/mL
IC50 [3]: 300 nM
MIC (Escherichia coli [4]): 6.25 µg/mL (≈ 20.5 µM)

Cc1cc2ncn(C(C)c3ccc(Cl)c(Cl)c3)c2cc1C (stereo not given)
MIC (Francisella tularensis): > 12.5 µg/mL
MIC (Staphylococcus aureus [1]): 12.5 µg/mL (≈ 39.2 µM)
MIC (Escherichia coli [2]): > 12.5 µg/mL
IC50 [3]: 370 nM
MIC (Escherichia coli [4]): 6.3 µg/mL (≈ 19.7 µM)
MIC (Staphylococcus aureus [5]): 12.5 µg/mL (≈ 39.2 µM)

CC(c1ccc(Cl)c(Cl)c1)n1cnc2cc3c(cc21)CCC3 (stereo not given)
MBC (Francisella tularensis): 9.4 µg/mL (≈ 28.4 µM)
MIC (Francisella tularensis): 3.9 µg/mL (≈ 11.8 µM)
MBC (Staphylococcus aureus [1]): 12.5 µg/mL (≈ 37.7 µM)
MIC (Staphylococcus aureus [1]): 6.3 µg/mL (≈ 19 µM)
MIC (Escherichia coli [2]): > 12.5 µg/mL
IC50 [3]: 18 nM
MBC (Escherichia coli [4]): 12.5 µg/mL (≈ 37.7 µM)
MIC (Escherichia coli [4]): 3.1 µg/mL (≈ 9.36 µM)
MBC (Staphylococcus aureus [5]): > 25 µg/mL
MIC (Staphylococcus aureus [5]): 5.5 µg/mL (≈ 16.6 µM)

CC(c1ccc(Cl)c(Cl)c1)n1cnc2cc3c(cc21)CCCC3 (stereo not given)
MBC (Francisella tularensis): 25 µg/mL (≈ 72.4 µM)
MIC (Francisella tularensis): 3.1 µg/mL (≈ 8.98 µM)
MBC (Staphylococcus aureus [1]): 25 µg/mL (≈ 72.4 µM)
MIC (Staphylococcus aureus [1]): 3.1 µg/mL (≈ 8.98 µM)
MIC (Escherichia coli [2]): > 12.5 µg/mL
IC50 [3]: 14 nM
MBC (Escherichia coli [4]): 12.5 µg/mL (≈ 36.2 µM)
MBC (Staphylococcus aureus [5]): 25 µg/mL (≈ 72.4 µM)
MIC (Staphylococcus aureus [5]): 3.1 µg/mL (≈ 8.98 µM)

CC(c1ccc(Cl)c(Cl)c1)n1cnc2cc3c(cc21)CC(C)(C)C3 (stereo not given)
MIC (Francisella tularensis): > 12.5 µg/mL
MBC (Staphylococcus aureus [1]): > 12.5 µg/mL
MIC (Staphylococcus aureus [1]): 4.7 µg/mL (≈ 13.1 µM)
MIC (Escherichia coli [2]): > 12.5 µg/mL
IC50 [3]: 240 nM
MBC (Escherichia coli [4]): > 25 µg/mL
MIC (Escherichia coli [4]): > 12.5 µg/mL
MBC (Staphylococcus aureus [5]): > 12.5 µg/mL
MIC (Staphylococcus aureus [5]): 4.7 µg/mL (≈ 13.1 µM)

CC(c1ccc(Cl)c(Cl)c1)n1cnc2cc3c(cc21)COC3 (stereo not given)
MIC (Francisella tularensis): > 12.5 µg/mL
MIC (Staphylococcus aureus [1]): > 12.5 µg/mL
MIC (Escherichia coli [2]): > 12.5 µg/mL
IC50 [3]: 890 nM
MIC (Escherichia coli [4]): > 12.5 µg/mL
MIC (Staphylococcus aureus [5]): > 12.5 µg/mL

COc1ccc(Cn2cnc3cc4c(cc32)CCC4)cc1C
MBC (Francisella tularensis): 12.5 µg/mL (≈ 42.8 µM)
MIC (Francisella tularensis): 5.5 µg/mL (≈ 18.8 µM)
MIC (Staphylococcus aureus [1]): > 12.5 µg/mL
MIC (Escherichia coli [2]): > 12.5 µg/mL
IC50 [3]: 5 nM
MIC (Escherichia coli [4]): 12.5 µg/mL (≈ 42.8 µM)
MIC (Staphylococcus aureus [5]): > 12.5 µg/mL

COc1ccc(Cn2cnc3cc4c(cc32)CCCC4)cc1C
MBC (Francisella tularensis): 6.3 µg/mL (≈ 20.6 µM)
MIC (Francisella tularensis): 3.1 µg/mL (≈ 10.1 µM)
MIC (Staphylococcus aureus [1]): 12.5 µg/mL (≈ 40.8 µM)
MIC (Escherichia coli [2]): > 12.5 µg/mL
IC50 [3]: 140 nM
Ki [3]: 130 nM
MBC (Escherichia coli [4]): 9.4 µg/mL (≈ 30.7 µM)
MIC (Escherichia coli [4]): 4.7 µg/mL (≈ 15.3 µM)
MBC (Staphylococcus aureus [5]): 25 µg/mL (≈ 81.6 µM)
MIC (Staphylococcus aureus [5]): 6.3 µg/mL (≈ 20.6 µM)

COc1ccc(Cn2cnc3cc4c(cc32)CCCC4)cc1OC
MIC (Francisella tularensis): > 12.5 µg/mL
MIC (Staphylococcus aureus [1]): > 12.5 µg/mL
MIC (Escherichia coli [2]): > 12.5 µg/mL
IC50 [3]: 1360 nM
Ki [3]: 1430 nM
MIC (Escherichia coli [4]): > 12.5 µg/mL
MIC (Staphylococcus aureus [5]): > 12.5 µg/mL

c1cc2c(cc1Cn1cnc3cc4c(cc31)CCCC4)OCO2
MBC (Francisella tularensis): 18.8 µg/mL (≈ 61.4 µM)
MIC (Francisella tularensis): 4.7 µg/mL (≈ 15.3 µM)
MBC (Staphylococcus aureus [1]): > 25 µg/mL
MIC (Staphylococcus aureus [1]): 6.3 µg/mL (≈ 20.6 µM)
MIC (Escherichia coli [2]): > 12.5 µg/mL
IC50 [3]: 320 nM
Ki [3]: 330 nM
MBC (Escherichia coli [4]): 25 µg/mL (≈ 81.6 µM)
MIC (Escherichia coli [4]): 9.4 µg/mL (≈ 30.7 µM)
MBC (Staphylococcus aureus [5]): > 25 µg/mL
MIC (Staphylococcus aureus [5]): 4.7 µg/mL (≈ 15.3 µM)
